Key:
[1] = biological target: T1, 5-hydroxytryptamine receptor 7 (Homo sapiens, UniProt P34969); test: biochemical; type: cell-based, CHO
[2] = biological target: 5-hydroxytryptamine receptor 6 (Homo sapiens) (UniProt P50406); test: Displacement of [3H]-LSD from human recombinant 5-HT6 receptor expressed in CHO cells at 10^-7 M incubated for 60 mins by microbeta2 scintillation counter relative to control; type: cell-based
Outline: (§1)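 Radioligand displacement from recombinant human receptor membranes, tested at two final concentrations (10^-6 and 10^-7 M), with scintillation counting. Results were expressed as percent inhibition of specific binding.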

[3] = biological target: 5-hydroxytryptamine receptor 2A (Homo sapiens) (UniProt P28223); conditions: HEK293, at 1 µM
Sequence of 5-hydroxytryptamine receptor 2A (Homo sapiens) (P28223 whole entry): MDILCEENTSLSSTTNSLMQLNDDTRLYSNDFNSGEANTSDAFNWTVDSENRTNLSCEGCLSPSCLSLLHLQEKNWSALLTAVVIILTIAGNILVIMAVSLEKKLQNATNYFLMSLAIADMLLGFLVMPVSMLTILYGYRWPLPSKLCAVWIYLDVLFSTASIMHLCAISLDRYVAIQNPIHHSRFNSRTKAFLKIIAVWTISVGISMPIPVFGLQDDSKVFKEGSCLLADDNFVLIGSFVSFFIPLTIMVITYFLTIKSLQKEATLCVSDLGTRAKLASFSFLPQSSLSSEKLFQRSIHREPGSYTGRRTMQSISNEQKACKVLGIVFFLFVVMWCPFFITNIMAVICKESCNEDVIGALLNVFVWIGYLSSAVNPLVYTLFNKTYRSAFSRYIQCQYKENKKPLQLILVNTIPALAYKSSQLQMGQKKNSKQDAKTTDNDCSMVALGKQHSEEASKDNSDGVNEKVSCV

[4] = biological target: 3',5'-cyclic-AMP phosphodiesterase 4B (Homo sapiens) (UniProt Q07343); test: Inhibition of human recombinant full length N-terminal GST-tagged PDE4B1 expressed in baculovirus infected Sf9 cells at 10^-5 M using cAMP as substrate incubated for 20 mins followed by substrate addition by luciferase assay relative to control
Sequence of 3',5'-cyclic-AMP phosphodiesterase 4B (Homo sapiens) (Q07343 whole entry): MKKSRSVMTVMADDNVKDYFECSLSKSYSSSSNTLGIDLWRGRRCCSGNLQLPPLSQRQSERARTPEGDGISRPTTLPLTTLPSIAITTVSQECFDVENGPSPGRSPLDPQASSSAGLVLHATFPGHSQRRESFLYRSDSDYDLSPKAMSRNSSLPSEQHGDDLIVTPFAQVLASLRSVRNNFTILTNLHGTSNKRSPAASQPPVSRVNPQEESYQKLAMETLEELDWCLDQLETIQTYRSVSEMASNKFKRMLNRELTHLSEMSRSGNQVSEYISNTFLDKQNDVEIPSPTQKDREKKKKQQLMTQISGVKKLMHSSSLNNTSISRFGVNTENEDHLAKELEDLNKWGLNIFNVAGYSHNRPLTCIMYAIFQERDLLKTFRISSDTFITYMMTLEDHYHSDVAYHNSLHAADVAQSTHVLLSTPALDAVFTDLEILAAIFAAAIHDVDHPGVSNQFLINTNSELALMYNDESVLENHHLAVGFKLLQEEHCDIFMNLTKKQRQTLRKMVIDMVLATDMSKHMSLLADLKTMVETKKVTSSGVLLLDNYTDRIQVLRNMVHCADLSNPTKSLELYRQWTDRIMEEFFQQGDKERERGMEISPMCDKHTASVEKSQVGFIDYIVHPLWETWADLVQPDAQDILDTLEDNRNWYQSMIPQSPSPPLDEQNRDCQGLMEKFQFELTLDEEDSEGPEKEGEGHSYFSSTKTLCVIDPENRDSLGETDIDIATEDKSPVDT

[5] = biological target: 5-hydroxytryptamine receptor 2A (Homo sapiens) (UniProt P28223); conditions: HEK293, at 0.1 µM
[6] = biological target: T2, 5-hydroxytryptamine receptor 1A (Homo sapiens, UniProt P08908); test: Displacement of [3H]-8-OH-DPAT from human recombinant 5-HT1A receptor expressed in HEK293 cells incubated for 60 mins by microbeta2 scintillation counter; type: cell-based
T2 sequence (P08908 whole entry): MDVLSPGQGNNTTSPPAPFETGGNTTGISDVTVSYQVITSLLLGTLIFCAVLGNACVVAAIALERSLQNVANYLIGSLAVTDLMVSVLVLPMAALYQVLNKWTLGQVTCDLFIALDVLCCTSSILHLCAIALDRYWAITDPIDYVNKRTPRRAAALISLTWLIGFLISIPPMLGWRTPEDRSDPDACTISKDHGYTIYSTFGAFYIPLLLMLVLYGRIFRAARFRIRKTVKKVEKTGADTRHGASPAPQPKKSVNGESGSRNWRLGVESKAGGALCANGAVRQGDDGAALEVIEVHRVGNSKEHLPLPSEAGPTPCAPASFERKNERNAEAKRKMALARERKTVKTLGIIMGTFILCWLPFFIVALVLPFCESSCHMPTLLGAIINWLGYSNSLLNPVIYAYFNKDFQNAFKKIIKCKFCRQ

[7] = biological target: 5-hydroxytryptamine receptor 6 (Homo sapiens) (UniProt P50406); test: Displacement of [3H]-LSD from human recombinant 5-HT6 receptor expressed in CHO cells at 10^-6 M incubated for 60 mins by microbeta2 scintillation counter relative to control; type: cell-based
Outline: as §1

SW480 = test: Cytotoxicity against human SW480 cells assessed as growth inhibition measured after 72 hrs by MTT assay; type: functional, cell-based; conditions: SW480, 72 h
Outline: (§2)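 Cells were seeded at 1 × 10^4 per well: SW480 in MEM, PC3 in RPMI 1640, HaCaT in DMEM high glucose, each with 10% FBS. Compounds were added at 10–140 µM and incubated for 72 h. MTT was then added at 0.5 mg/mL in serum-free medium for 4 h at 37 °C. Formazan was dissolved in DMSO/isopropanol (1:1) and read at 570 nm. IC50 was given in µM; untreated cells served as control.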

HaCaT = test: Cytotoxicity against human HaCaT cells assessed as growth inhibition measured after 72 hrs by MTT assay; type: cell-based
Outline: as §2

PC-3 = test: Cytotoxicity against human PC3 cells assessed as growth inhibition measured after 72 hrs by MTT assay; type: functional, cell-based; conditions: PC-3, 72 h
Outline: as §2

[8] = biological target: T1, 5-hydroxytryptamine receptor 7; test: Antagonist activity at human recombinant 5-HT7 receptor expressed in CHOK1 cells measured after 60 mins in the presence of serotonin by LANCE TR-FRET assay relative to control; type: cell-based
in vitro = conditions: CD1, mouse, microsomes
[9] = Selectivity index, ratio of IC50 for human HaCaT cells for human PC3 cells; type: toxicity; conditions: HaCaT cells versus PC3 cells, read-out: Ratio IC50
Mus musculus [10] = test: Effect on locomotor activity in Swiss albino mouse at 0.625 mg/kg, ip; type: ADME, organism-based; conditions: in vivo
Outline: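 Male Swiss albino mice were dosed ip in 1% Tween 80 at 10 ml/kg 60 min before testing. Each mouse was placed individually in a cage in a photobeam activity monitor. Ambulation crossings were counted from 2 to 6 min.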

[11] = Selectivity index, ratio of IC50 for human HaCaT cells to IC50 for human SW480 cells
[12] = biological target: T1, 5-hydroxytryptamine receptor 7; test: Agonist activity at human recombinant 5-HT7 receptor expressed in CHOK1 cells by LANCE TR-FRET assay relative to control; type: cell-based
Outline: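 cAMP assay in CHO-K1 cells expressing human 5-HT7 […], at 2x10^5 cells/ml in HBSS with 5 mM HEPES, IBMX and 0.1% BSA, pH 7.4. Cells were stimulated with the compounds (8 concentrations) for 60 min at room temperature. cAMP was read by LANCE Ultra TR-FRET after 1 h with tracer and antibody. EC50 was obtained by nonlinear regression.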

[13] = biological target: T2, 5-hydroxytryptamine receptor 1A; test: Antagonist activity at human recombinant 5-HT1A receptor expressed in CHOK1 cells incubated for 25 mins followed by addition of methiothepin by microbeta2 scintillation counter; type: cell-based; conditions: in the assay text read “serotonin” for “methiothepin”; read-out: IC50
Outline: (§3)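 Aequorin Ca2+ assay in antagonist mode in CHO-K1 cells expressing human 5-HT1A, Gα16 and mitochondrial aequorin, loaded with 5 μM coelenterazine h. Cells were injected onto the compounds (8–10 concentrations) and incubated for 25 min.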

[14] = biological target: T3, 5-hydroxytryptamine receptor 1A (Homo sapiens) (UniProt P08908); test: Antagonist activity at human recombinant 5-HT1A receptor expressed in CHOK1 cells assessed as equilibrium binding constant incubated for 25 mins followed by addition of methiothepin by microbeta2 scintillation counter; type: cell-based; conditions: in the assay text read “serotonin” for “methiothepin”
T3 sequence (whole entry): T2 sequence (P08908 whole entry)
Outline: as §3

[15] = biological target: T3, 5-hydroxytryptamine receptor 1A (Homo sapiens); test: Antagonist activity at human recombinant 5-HT1A receptor expressed in CHOK1 cells incubated for 25 mins followed by addition of […] by microbeta2 scintillation counter relative to control; type: cell-based
Outline: as §3

Mus musculus [16] = test: Antidepressant activity in Swiss albino mouse assessed as decrease in immobility time at 0.625 mg/kg, ip measured after 60 mins by forced swim test relative to control; type: functional; set-up: scale not given: the % may be the effect or the level left
Outline: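 Male Swiss albino mice (22–26 g), 7–10 per dose, were dosed ip in 1% Tween 80 at 10 ml/kg 60 min before the test. In the Porsolt test, each mouse was placed for 6 min in a cylinder with 6 cm of water at 23–25 °C. Immobility was scored over the last 4 min and compared with vehicle controls by ANOVA/Bonferroni.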

[17] = biological target: T1, 5-hydroxytryptamine receptor 7; test: Antagonist activity at human recombinant 5-HT7 receptor expressed in CHOK1 cells measured after 60 mins in the presence of serotonin by LANCE TR-FRET assay; type: cell-based
[18] = biological target: T3, 5-hydroxytryptamine receptor 1A (Homo sapiens); test: Agonist activity at human recombinant 5-HT1A receptor expressed in CHOK1 cells measured after 1 hr by microbeta2 scintillation counter relative to control; type: cell-based
Outline: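 Aequorin Ca2+ assay in CHO-K1 cells coexpressing mitochondrial aequorin, human 5-HT1A and Gα16. Thawed cells were loaded with coelenterazine h (5 μM final) for 16 h at 16 °C in the dark with agitation, then diluted to 5000 cells/ml. After 1 h they were injected onto the compounds (8–10 concentrations) and luminescence was recorded for 30 s.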

[19] = biological target: T1, 5-hydroxytryptamine receptor 7; test: Antagonist activity at human recombinant 5-HT7 receptor expressed in CHOK1 cells assessed as equilibrium binding constant measured after 60 mins in the presence of serotonin by LANCE TR-FRET assay; type: cell-based
[20] = biological target: 3',5'-cyclic-AMP phosphodiesterase 4B (Homo sapiens) (UniProt Q07343); conditions: Sf9, 10^-5.5 M

T1 sequence (P34969 whole entry): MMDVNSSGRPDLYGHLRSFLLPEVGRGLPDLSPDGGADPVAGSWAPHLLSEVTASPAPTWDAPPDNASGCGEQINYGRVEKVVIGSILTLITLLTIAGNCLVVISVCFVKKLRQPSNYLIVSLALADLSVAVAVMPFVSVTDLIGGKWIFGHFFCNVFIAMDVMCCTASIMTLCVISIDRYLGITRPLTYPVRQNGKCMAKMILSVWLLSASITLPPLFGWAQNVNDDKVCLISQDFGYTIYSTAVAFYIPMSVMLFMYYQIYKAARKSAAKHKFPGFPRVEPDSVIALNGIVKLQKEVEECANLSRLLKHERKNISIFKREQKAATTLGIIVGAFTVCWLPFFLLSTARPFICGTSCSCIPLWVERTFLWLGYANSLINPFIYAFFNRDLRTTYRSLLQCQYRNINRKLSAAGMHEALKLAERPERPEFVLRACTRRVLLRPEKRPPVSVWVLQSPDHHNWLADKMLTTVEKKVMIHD
Sequence of 5-hydroxytryptamine receptor 6 (Homo sapiens) (P50406 whole entry): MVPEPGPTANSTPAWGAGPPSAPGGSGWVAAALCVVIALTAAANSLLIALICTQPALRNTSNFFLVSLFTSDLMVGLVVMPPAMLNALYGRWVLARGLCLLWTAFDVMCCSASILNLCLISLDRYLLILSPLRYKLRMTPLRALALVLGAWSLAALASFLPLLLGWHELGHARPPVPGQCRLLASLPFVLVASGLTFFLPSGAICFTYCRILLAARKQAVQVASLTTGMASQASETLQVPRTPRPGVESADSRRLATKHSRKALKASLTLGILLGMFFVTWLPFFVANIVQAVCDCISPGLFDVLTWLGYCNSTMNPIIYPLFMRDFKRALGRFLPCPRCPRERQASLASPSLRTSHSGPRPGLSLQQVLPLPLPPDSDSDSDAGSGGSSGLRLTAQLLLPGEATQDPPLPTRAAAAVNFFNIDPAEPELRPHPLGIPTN

SMILES | Ki [1] | inhibition [2] | inhibition [3] | inhibition [4] | inhibition [5] | Ki [6] | inhibition [7] | further results
COc1ccc(/C=C2\NC(=O)N(CCCCN3CCN(c4ncccn4)CC3)C2=O)cc1OC1CCCC1 | 298 nM | 0% | 78% | 10% | 19% | 64 nM | 8% | –
COc1cccc2c1C(=O)c1c(O)c3c(c(O)c1C2=O)C[C@@](O)(C(=O)CO)C[C@@H]3O[C@H]1C[C@H](N)[C@H](O)[C@H](C)O1 [DOXORUBICIN] | – | – | – | – | – | – | – | IC50 (SW480): 290 nM; IC50 (HaCaT): 235 nM; IC50 (PC-3): 590 nM
COc1ccc(/C=C2\NC(=O)N(CCCCN3CCN(c4ccccc4OC)CC3)C2=O)cc1OC | 16 nM | 0% | 87% | 8% | 31% | 7 nM | 9% | –
COc1ccc(/C=C2\NC(=O)N(CCCN3CCN(c4cccc(Cl)c4Cl)CC3)C2=O)cc1OC | 22 nM | 0% | 97% | 5% | 61% | 53 nM | 72% | –
COc1ccc(/C=C2\NC(=O)N(CCCCN3CCN(c4ncccn4)CC3)C2=O)cc1OC | 933 nM | 0% | 41% | 14% | 0% | 45 nM | 0% | –
COc1ccc(/C=C2\NC(=O)N(CCCCN3CCN(c4cccc(Cl)c4Cl)CC3)C2=O)cc1OC1CCCC1 | 125 nM | 8% | 90% | 3% | 39% | 132 nM | 34% | –
CC1CCN(CC[C@H]2CCCN2S(=O)(=O)c2cccc(O)c2)CC1 | – | – | – | – | – | – | – | Emax [8]: 8%
COc1ccc(/C=C2\NC(=O)N(CCCN3CCN(c4ncccn4)CC3)C2=O)cc1OC1CCCC1 | > 1000 nM | 0% | 89% | 9% | 33% | 85 nM | 23% | –
COc1ccc(/C=C2\NC(=O)N(CCCN3CCN(c4ccccc4OC)CC3)C2=O)cc1OC1CCCC1 | 6 nM | 0% | 96% | 3% | 44% | 37 nM | 13% | –
CSc1ccc2c(c1)C(N1CCN(C)CC1)Cc1ccccc1S2 (stereo not given) | – | 99% | – | – | – | – | 99% | –
CC(C)NCC(O)COc1cccc2ccccc12 (stereo not given) [PROPRANOLOL] | – | – | – | – | – | – | – | half-life (in vitro): 1.41 h
COc1ccc(/C=C2\NC(=O)N(CCCN3CCN(c4ccccc4OC)CC3)C2=O)cc1OC | 42 nM | 0% | 83% | 9% | 25% | 13 nM | 0% | –
COc1ccc(/C=C2\NC(=O)N(CCCN3CCN(c4ncccn4)CC3)C2=O)cc1OC | 74 nM | 8% | 78% | 1% | 23% | 12 nM | 15% | –
COc1ccc(/C=C2\NC(=O)N(CCCCN3CCN(c4cccc(Cl)c4Cl)CC3)C2=O)cc1OC | 0.8 nM | 6% | 98% | 5% | 82% | 0.2 nM | 82% | selectivity ratio [9]: 1.31; Activity (Mus musculus [10]): Non-Toxic; IC50 (SW480): 255000 nM; Ratio IC50 [11]: 1.16; Emax [12]: 13%; Emax [8]: 37%; IC50 [13]: 39 nM; Kb [14]: 1.3 nM; IC50 (HaCaT): 296000 nM; Emax [15]: 15%; Activity (Mus musculus [16]): 27%; IC50 [17]: 163 nM; Emax [18]: 12%; IC50 (PC-3): 227000 nM; Kb [19]: 54.3 nM
COc1ccc(C2CNC(=O)C2)cc1OC1CCCC1 (stereo not given) | – | – | – | – | – | – | – | inhibition [20]: 84%
COc1ccc(/C=C2\NC(=O)N(CCCN3CCN(c4cccc(Cl)c4Cl)CC3)C2=O)cc1OC1CCCC1 | 380 nM | 0% | 96% | 3% | 27% | > 1000 nM | 70% | –

Source: ChEMBL document CHEMBL4342411, “Novel multitarget 5-arylidenehydantoins with arylpiperazinealkyl fragment: Pharmacological evaluation and investigation of cytotoxicity and metabolic stability” (Bioorg Med Chem, 2019)
